Reference: ChEMBL document CHEMBL1125316, “New hydroxyethylamine HIV protease inhibitors that suppress viral replication” (J Med Chem, 1992)
Converted amounts (≈) assume the structure as drawn. The source made the active and inactive calls. The rule behind the calls is not given here. Starred links: 1 amine or outer side, 2 acyl side, 3 side chain; linkers in the order of their positions; H or OH if unused. Non-standard residues stand in square brackets, D forms with d. Residues, ends and D or L forms follow the SMILES beside them. ξ: configuration not given here. *: point of attachment. Pheψ(R-CH(OH)CH2N)Pro = O=C([C@@H]1CCCN1C[C@@H](O)[C@H](Cc1ccccc1)N[*:1])[*:2]; Pheψ(R-CHOHCH2N)ξPro = O=C(C1CCCN1C[C@@H](O)[C@H](Cc1ccccc1)N[*:1])[*:2]; Phe(3-Ph) = N[C@@H](Cc1cccc(-c2ccccc2)c1)C(=O)O; Bip = N[C@@H](Cc1ccc(-c2ccccc2)cc1)C(=O)O; 2Nal = N[C@@H](Cc1ccc2ccccc2c1)C(=O)O; hPhe = N[C@@H](CCc1ccccc1)C(=O)O; Boc = CC(C)(C)OC(=O)*

Assays:
[1] = target: Human immunodeficiency virus type 1 protease (Human immunodeficiency virus 1, UniProt Q72874); assay: Binding affinity to HIV protease
Outline: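 Continuous fluorometric assay of HIV protease (6.2 nM enzyme) at pH 6.4 with substrate AntThrIleNlePhe(p-NO2)GlnArgNH2. Ki derived assuming pure competitive tight-binding inhibition, by nonlinear least-squares fit to Morrison's tight-binding equation.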

CCRF-CEM [2] = assay: Compound was evaluated for the inhibition of HIV infected CEM cells.; type: functional, Homo sapiens
Outline: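 CEM (CD4+ lymphocyte line) cultures infected with HTLV-IIIb at MOI 0.1. Compound added 1 h before inoculation; peptides re-dosed days 2 and 5 post-infection. Virus-induced CPE quantitated at day 7 by formazan dye. Controls were untreated, infected and compound-only cells. EC50 for 50% CPE inhibition by linear regression. AZT positive control.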

[3] = system: Simian immunodeficiency virus; assay: Compound was evaluated for the inhibition of SIV induced syncytia formation; type: functional, organism-based
Outline: (§1)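 CEM×174 cells pretreated 30 min with serial 2-fold inhibitor dilutions, then infected with cell-free SIVmac251. Fresh inhibitor added at 48 h. CPE scored as multinucleated giant cell appearance after 7-day incubation. IC50 is the concentration giving 50% CPE inhibition versus infected controls. AZT positive control.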

CCRF-CEM [4] = assay: Compound was evaluated at highest concentration (>10 uM) for the inhibition of HIV infected CEM cells; NA = not active; type: functional, cell-based; conditions: Homo sapiens
Outline: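 CEM (CD4+ lymphocyte) cells infected with HTLV-IIIb at MOI 0.1; compound added 1 h before inoculation, with extra doses on days 2 and 5 for metabolically unstable compounds such as peptides. Virus-induced CPE read at day 7 by formazan dye.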

[5] = system: Simian immunodeficiency virus; assay: Compound was evaluated at highest concentration (>10 syncytia formation; NA = not active; type: functional, organism-based; outline: as §1

Row | SMILES | Ki [1] | further results
1 | CC[C@H](C)[C@H](NC(=O)C1CCCN1C[C@@H](O)[C@H](Cc1ccccc1)NC(=O)[C@H](CC(N)=O)NC(=O)[C@H](CC(C)C)NC(C)=O)C(=O)N[C@H](C(=O)OC)C(C)C (stereo partly drawn) (Ac-LN[Pheψ(R-CHOHCH2N)ξPro]IV-OMe) | 4 nM | –
2 | CC[C@H](C)[C@H](NC(=O)[C@@H]1CCCN1C[C@@H](O)[C@H](Cc1ccccc1)NC(=O)[C@H](CC(N)=O)NC(=O)OCc1ccccc1)C(=O)N[C@@H](Cc1ccccc1)C(=O)OC | 1 nM | EC50 (CCRF-CEM [2]): 0.31 µg/mL (≈ 0.387 µM); IC50 [3]: 4000 nM
3 | CC[C@H](C)[C@H](NC(=O)C1CCCN1C[C@@H](O)[C@H](Cc1ccccc1)NC(=O)[C@H](CC(N)=O)NC(=O)OCc1ccccc1)C(=O)N[C@H](C(=O)OC)C(C)C (stereo partly drawn) | 9.7 nM | –
4 | CC[C@H](C)[C@H](NC(=O)C1CCCN1C[C@@H](O)[C@H](Cc1ccccc1)NC(=O)[C@H](CC(N)=O)NC(=O)[C@H](CC(C)C)NC(=O)[C@H](CO)NC(C)=O)C(=O)N[C@H](C(=O)OC)C(C)C (stereo partly drawn) (Ac-SLN[Pheψ(R-CHOHCH2N)ξPro]IV-OMe) | 0.6 nM | Inhibition (CCRF-CEM [4]): inactive; IC50 [5]: Not Active
5 | CC[C@H](C)[C@H](NC(=O)C1CCCN1C[C@@H](O)[C@H](Cc1ccccc1)NC(=O)[C@H](CC(N)=O)NC(=O)[C@H](CC(C)C)NC(=O)OC(C)(C)C)C(=O)N[C@H](C(=O)OC)C(C)C (stereo partly drawn) (Boc-LN[Pheψ(R-CHOHCH2N)ξPro]IV-OMe) | 66 nM | –
6 | CC[C@H](C)[C@H](NC(=O)C1CCCN1C[C@@H](O)[C@H](Cc1ccccc1)NC(=O)[C@H](CC(N)=O)NC(=O)[C@H](CC(C)C)NC(=O)[C@H](CO)NC(C)=O)C(=O)N[C@@H](Cc1ccccc1)C(=O)OC (stereo partly drawn) (Ac-SLN[Pheψ(R-CHOHCH2N)ξPro]IF-OMe) | 0.67 nM | –
7 | CC[C@H](C)[C@H](NC(=O)C1CCCN1C[C@@H](O)[C@H](Cc1ccccc1)NC(=O)[C@H](CC(N)=O)NC(=O)[C@H](Cc1ccc(-c2ccccc2)cc1)NC(=O)OC(C)(C)C)C(=O)N[C@H](C(=O)OC)C(C)C (stereo partly drawn) (Boc-[Bip]N[Pheψ(R-CHOHCH2N)ξPro]IV-OMe) | 14 nM | –
8 | CC[C@H](C)[C@H](NC(=O)C1CCCN1C[C@@H](O)[C@H](Cc1ccccc1)NC(=O)[C@H](CC(N)=O)NC(=O)[C@H](CC(C)C)NC(=O)[C@H](CO)NC(C)=O)C(=O)N[C@@H](CCc1ccccc1)C(=O)OC (stereo partly drawn) (Ac-SLN[Pheψ(R-CHOHCH2N)ξPro]I[hPhe]-OMe) | 1.26 nM | –
9 | CC[C@H](C)[C@H](NC(=O)C1CCCN1C[C@@H](O)[C@H](Cc1ccccc1)NC(=O)[C@H](CC(N)=O)NC(=O)c1ccc2ccccc2n1)C(=O)N[C@@H](Cc1ccccc1)C(=O)NC (stereo partly drawn) | 0.8 nM | EC50 (CCRF-CEM [2]): 0.13 µg/mL (≈ 0.158 µM); IC50 [3]: 4000 nM
10 | CC[C@H](C)[C@H](NC(=O)C1CCCN1C[C@@H](O)[C@H](Cc1ccccc1)NC(=O)[C@H](CC(N)=O)NC(=O)[C@H](CCc1ccccc1)NC(=O)OC(C)(C)C)C(=O)N[C@H](C(=O)OC)C(C)C (stereo partly drawn) (Boc-[hPhe]N[Pheψ(R-CHOHCH2N)ξPro]IV-OMe) | 20 nM | –
11 | CC[C@H](C)[C@H](NC(=O)C1CCCN1C[C@@H](O)[C@H](Cc1ccccc1)NC(=O)[C@H](CC(N)=O)NC(=O)[C@H](Cc1c(I)cc(O)cc1I)NC(=O)OC(C)(C)C)C(=O)N[C@H](C(=O)OC)C(C)C (stereo partly drawn) | 131 nM | –
12 | CC[C@H](C)[C@H](NC(=O)C1CCCN1C[C@@H](O)[C@H](Cc1ccccc1)NC(=O)[C@H](CC(N)=O)NC(=O)OC(C)(C)C)C(=O)N[C@H](C(=O)OC)C(C)C (stereo partly drawn) | 440 nM | –
13 | CC[C@H](C)[C@H](NC(=O)C1CCCN1C[C@@H](O)[C@H](Cc1ccccc1)NC(=O)[C@H](CC(N)=O)NC(=O)[C@H](Cc1cccc(-c2ccccc2)c1)NC(=O)OC(C)(C)C)C(=O)N[C@H](C(=O)OC)C(C)C (stereo partly drawn) (Boc-[Phe(3-Ph)]N[Pheψ(R-CHOHCH2N)ξPro]IV-OMe) | 6.8 nM | –
14 | CC[C@H](C)[C@H](NC(=O)C1CCCN1C[C@@H](O)[C@H](Cc1ccccc1)NC(=O)[C@H](CC(N)=O)NC(=O)c1ccc2ccccc2n1)C(=O)N[C@@H](Cc1ccc2ccccc2c1)C(=O)OC (stereo partly drawn) | 0.5 nM | –
15 | CC[C@H](C)[C@H](NC(=O)[C@@H]1CCCN1C[C@@H](O)[C@H](Cc1ccccc1)NC(=O)[C@H](CC(N)=O)NC(=O)[C@H](CC(C)C)NC(=O)[C@H](CO)NC(C)=O)C(=O)N[C@H](C(=O)OC)C(C)C (Ac-SLN[Pheψ(R-CH(OH)CH2N)Pro]IV-OMe) | 0.24 nM | –
16 | CC[C@H](C)[C@H](NC(=O)C1CCCN1C[C@@H](O)[C@H](Cc1ccccc1)NC(=O)[C@H](CC(N)=O)NC(=O)[C@H](CC(C)C)NC(=O)[C@H](CO)NC(C)=O)C(=O)N[C@@H](Cc1c[nH]c2ccccc12)C(=O)OC (stereo partly drawn) (Ac-SLN[Pheψ(R-CHOHCH2N)ξPro]IW-OMe) | 3.6 nM | –
17 | CC[C@H](C)[C@H](NC(=O)[C@@H]1CCCN1C[C@@H](O)[C@H](Cc1ccccc1)NC(=O)[C@H](CC(N)=O)NC(=O)c1ccc2ccccc2n1)C(=O)N[C@@H](Cc1ccccc1)C(=O)OC | 0.1 nM | –
18 | CC[C@H](C)[C@H](NC(=O)C1CCCN1C[C@@H](O)[C@H](Cc1ccccc1)NC(=O)[C@H](CC(N)=O)NC(=O)c1ccc2ccccc2n1)C(=O)NCCc1ccccn1 (stereo partly drawn) | 13 nM | EC50 (CCRF-CEM [2]): 0.19 µg/mL (≈ 0.248 µM); IC50 [3]: 4000 nM
19 | CC[C@H](C)[C@H](NC(=O)C1CCCN1C[C@@H](O)[C@H](Cc1ccccc1)NC(=O)[C@H](CC(N)=O)NC(=O)OCc1ccccc1)C(=O)N[C@@H](Cc1ccccc1)C(=O)OC (stereo partly drawn) | 1.7 nM | EC50 (CCRF-CEM [2]): 0.6 µg/mL (≈ 0.749 µM); IC50 [3]: 8000 nM
20 | CC[C@H](C)[C@H](NC(=O)C1CCCN1C[C@@H](O)[C@H](Cc1ccccc1)NC(=O)[C@H](CC(N)=O)NC(=O)OCc1ccccc1)C(=O)N[C@@H](Cc1ccccc1)C(=O)NC (stereo partly drawn) | 1.5 nM | EC50 (CCRF-CEM [2]): 0.3 µg/mL (≈ 0.375 µM); IC50 [3]: 4000 nM
21 | CC[C@H](C)[C@H](NC(=O)C1CCCN1C[C@@H](O)[C@H](Cc1ccccc1)NC(=O)[C@H](CC(N)=O)NC(=O)OCc1ccccc1)C(=O)NCCc1ccccn1 (stereo partly drawn) | 71 nM | –
22 | CC[C@H](C)[C@H](NC(=O)C1CCCN1C[C@@H](O)[C@H](Cc1ccccc1)NC(=O)[C@H](CC(N)=O)NC(=O)[C@H](Cc1ccc2ccccc2c1)NC(=O)OC(C)(C)C)C(=O)N[C@H](C(=O)OC)C(C)C (stereo partly drawn) (Boc-[2Nal]N[Pheψ(R-CHOHCH2N)ξPro]IV-OMe) | 7.8 nM | –
23 | CC[C@H](C)[C@H](NC(=O)C1CCCN1C[C@@H](O)[C@H](Cc1ccccc1)NC(=O)[C@H](CC(N)=O)NC(=O)[C@H](CC(C)C)NC(=O)[C@H](CO)NC(C)=O)C(=O)N[C@@H](Cc1ccc2ccccc2c1)C(=O)OC (stereo partly drawn) (Ac-SLN[Pheψ(R-CHOHCH2N)ξPro]I[2Nal]-OMe) | 5.1 nM | –
24 | CC[C@H](C)[C@H](NC(=O)C1CCCN1C[C@@H](O)[C@H](Cc1ccccc1)NC(=O)[C@H](CC(N)=O)NC(=O)OCc1ccccc1)C(=O)N[C@@H](Cc1ccc2ccccc2c1)C(=O)OC (stereo partly drawn) | 1.9 nM | –
25 | CC[C@H](C)[C@H](NC(=O)C1CCCN1C[C@@H](O)[C@H](Cc1ccccc1)NC(=O)[C@H](CC(N)=O)NC(=O)c1ccc2ccccc2n1)C(=O)N[C@H](C(=O)OC)C(C)C (stereo partly drawn) | 2.5 nM | –
26 | CC[C@H](C)[C@H](NC(=O)C1CCCN1C[C@@H](O)[C@H](Cc1ccccc1)NC(=O)[C@H](CC(N)=O)NC(=O)c1ccc2ccccc2n1)C(=O)N[C@@H](Cc1ccccc1)C(=O)OC (stereo partly drawn) | 0.4 nM | –
